The nature of assay [1]: Antiproliferative activity against human SW1116 cells after 48 hrs by MTT assay. The assay is classed as functional, cell-based. Particulars: SW 1116, 48 h. A digest of the protocol: (§1)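 1×10^4 cells/well seeded and held 24 h at 37 °C, 5% CO2. Viability read after 48 h by MTT (4 h, 37 °C), DMSO solubilization, A570. Three independent experiments, mean ± SD.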
Assay [2] addresses Telomerase reverse transcriptase (Homo sapiens, UniProt O14746). Briefly: Inhibition of telomerase in human SW1116 cells after 24 hrs by TRAP-PCR-ELISA assay. It is filed as cell-based, SW 1116. A digest of the protocol:
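Cells kept in DMEM with 10% FBS, streptomycin and penicillin at 37 °C, 5% CO2. Lysed in RIPA on ice for 30 min, supernatant cleared at 12,000g. Extract used in a TRAP kit, 35 PCR cycles, ELISA read at 490 nm. Mean ± SD.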

The test system of assay [3] is HeLa. Briefly: Antiproliferative activity against human HeLa cells after 48 hrs by MTT assay. It is filed as functional, cell-based. The essentials: as §1
The subject of assay [4] is HepG2. Put plainly: Antiproliferative activity against human HepG2 cells after 48 hrs by MTT assay. The assay is classed as functional, cell-based. As to conditions: HepG2, 48 h. The essentials:
as §1

In assay [5] the test system is BGC-823. Put plainly: Antiproliferative activity against human BGC823 cells after 48 hrs by MTT assay. Particulars: BGC-823, 48 h. The assay is classed as functional, cell-based. The essentials: as §1

The values that follow come from ChEMBL document CHEMBL1914319 (Bioorg Med Chem, 2011).

Structures are written as SMILES.

Telomerase reverse transcriptase, sequence (O14746 whole entry): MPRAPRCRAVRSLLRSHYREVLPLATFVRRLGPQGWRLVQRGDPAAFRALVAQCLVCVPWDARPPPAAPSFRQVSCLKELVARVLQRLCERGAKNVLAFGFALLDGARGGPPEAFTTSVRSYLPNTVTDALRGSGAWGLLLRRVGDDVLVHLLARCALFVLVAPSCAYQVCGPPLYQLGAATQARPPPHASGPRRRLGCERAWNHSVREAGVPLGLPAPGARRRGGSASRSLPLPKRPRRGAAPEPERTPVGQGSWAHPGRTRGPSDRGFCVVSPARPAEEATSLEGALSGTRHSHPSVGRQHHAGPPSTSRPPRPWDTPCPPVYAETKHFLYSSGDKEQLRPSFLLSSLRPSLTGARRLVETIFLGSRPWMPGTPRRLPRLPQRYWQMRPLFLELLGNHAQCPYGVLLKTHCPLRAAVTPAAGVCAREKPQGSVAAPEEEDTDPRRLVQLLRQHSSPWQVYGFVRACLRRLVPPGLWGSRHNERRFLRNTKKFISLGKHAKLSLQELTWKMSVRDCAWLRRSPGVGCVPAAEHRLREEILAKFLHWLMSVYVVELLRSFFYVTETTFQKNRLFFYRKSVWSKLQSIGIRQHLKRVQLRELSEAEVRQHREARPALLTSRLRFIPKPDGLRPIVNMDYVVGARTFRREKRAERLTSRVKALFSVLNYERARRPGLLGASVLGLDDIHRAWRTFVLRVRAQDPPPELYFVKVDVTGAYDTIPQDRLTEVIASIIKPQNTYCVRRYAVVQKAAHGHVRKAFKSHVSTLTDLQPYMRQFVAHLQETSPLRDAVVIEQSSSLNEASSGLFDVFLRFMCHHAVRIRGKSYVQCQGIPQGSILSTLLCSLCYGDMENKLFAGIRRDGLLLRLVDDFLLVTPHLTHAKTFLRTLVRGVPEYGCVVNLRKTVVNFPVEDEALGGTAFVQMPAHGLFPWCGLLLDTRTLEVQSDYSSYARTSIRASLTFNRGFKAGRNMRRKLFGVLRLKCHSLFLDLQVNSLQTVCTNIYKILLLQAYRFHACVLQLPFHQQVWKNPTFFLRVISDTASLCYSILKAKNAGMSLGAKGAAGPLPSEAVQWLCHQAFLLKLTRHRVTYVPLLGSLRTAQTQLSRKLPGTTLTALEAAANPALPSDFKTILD

Turning to `Ic1ccc(CSc2nnc(-c3ccc4c(c3)OCCO4)o2)cc1`, the concentration for half-maximal inhibition (IC50) is 29.2 µM in assay [1]; 3.66 µM in assay [2]; 31.1 µM in assay [3]; 31.2 µM in assay [4]; 22.7 µM in assay [5].
Take `Fc1ccc(CSc2nnc(-c3ccc4c(c3)OCCO4)o2)c(F)c1`: the half-maximal inhibitory concentration (IC50) came to 29.6 µM in assay [1]; 2.44 µM in assay [2]; 41.7 µM in assay [3]; 38.7 µM in assay [4]; 30.3 µM in assay [5].
For the compound `c1ccc(CSc2nnc(-c3ccc4c(c3)OCCO4)o2)cc1`, the IC50 in assay [1] worked out at 31.5 µM; in assay [2] it was 8.21 µM; in assay [3], 40.3 µM; in assay [4] it was 32.1 µM; in assay [5] it was 33.6 µM.
In the same order, the values of `Cc1ccccc1CSc1nnc(-c2ccc3c(c2)OCCO3)o1` are 23.9 µM, 1.27 µM, 19 µM, 22 µM and 22.6 µM.
Take `O=c1[nH]cc(F)c(=O)[nH]1` [FLUOROURACIL]: the IC50 in assay [1] came to 95.2 µM; in assay [3], 110 µM; in assay [5], 100 µM.
Turning to `Fc1ccc(CSc2nnc(-c3ccc4c(c3)OCCO4)o2)cc1`, the half-inhibitory concentration (IC50) worked out at 21.6 µM in assay [1]; 3.67 µM in assay [2]; 41.2 µM in assay [3]; 38 µM in assay [4]; 28.7 µM in assay [5].
For `O=[N+]([O-])c1cccc(CSc2nnc(-c3ccc4c(c3)OCCO4)o2)c1` the same measures were 30.1 µM, 4.65 µM, 35.6 µM, 38.3 µM and 23.7 µM.
Consider `O=[N+]([O-])c1ccccc1CSc1nnc(-c2ccc3c(c2)OCCO3)o1`, for which the half-maximal inhibitory concentration (IC50) in assay [1] came out at 20.8 µM; in assay [2], 12.1 µM; in assay [3] it was 32.7 µM; in assay [4], 38.1 µM; in assay [5] it was 23.3 µM.
As to `Brc1cccc(CSc2nnc(-c3ccc4c(c3)OCCO4)o2)c1`, the IC50 in assay [1] came to 20.1 µM; in assay [2], 2.45 µM; in assay [3], 25.9 µM; in assay [4], 24.9 µM; in assay [5] it was 20.6 µM.
In the same order, the values of `Clc1ccccc1CSc1nnc(-c2ccc3c(c2)OCCO3)o1` are 29.5 µM, 5.89 µM, 36.8 µM, 22.6 µM and 22.5 µM.
On to `Cc1ccc(CSc2nnc(-c3ccc4c(c3)OCCO4)o2)cc1`, for which the IC50 in assay [1] amounted to 32.5 µM; in assay [2] it was 5.04 µM; in assay [3] it was 45.4 µM; in assay [4], 41.9 µM; in assay [5], 31.6 µM.
Consider `Clc1cccc(CSc2nnc(-c3ccc4c(c3)OCCO4)o2)c1`, for which the 50% inhibitory concentration (IC50) in assay [1] is 25.2 µM; in assay [2], 2.34 µM; in assay [3], 31.8 µM; in assay [4], 33.4 µM; in assay [5], 26.9 µM.
Regarding `Fc1ccccc1CSc1nnc(-c2ccc3c(c2)OCCO3)o1`, the IC50 in assay [1] was 21.9 µM; in assay [2], 2.93 µM; in assay [3], 41.6 µM; in assay [4], 24 µM; in assay [5], 28.9 µM.
As for `Clc1ccc(CSc2nnc(-c3ccc4c(c3)OCCO4)o2)cc1`, the IC50 in assay [1] stood at 28.4 µM; in assay [2], 2.91 µM; in assay [3], 28.5 µM; in assay [4], 28.8 µM; in assay [5] it was 22.6 µM.
In the same order, the values of `O=[N+]([O-])c1ccc(CSc2nnc(-c3ccc4c(c3)OCCO4)o2)cc1` are 14.6 µM, 2.71 µM, 27.5 µM, 35.4 µM and 23 µM.
For the compound `Brc1ccc(CSc2nnc(-c3ccc4c(c3)OCCO4)o2)cc1`, the half-maximal inhibitory concentration (IC50) worked out at 24.5 µM in assay [1]; 1.66 µM in assay [2]; 23.6 µM in assay [3]; 8.54 µM in assay [4]; 22.2 µM in assay [5].
For `Fc1cccc(F)c1CSc1nnc(-c2ccc3c(c2)OCCO3)o1` the same measures were 36.3 µM, 15.8 µM, 43.2 µM, 41.6 µM and 36.1 µM.
As for `Ic1ccccc1CSc1nnc(-c2ccc3c(c2)OCCO3)o1`, the IC50 in assay [1] amounted to 12.2 µM; in assay [2], 1.83 µM; in assay [3], 20 µM; in assay [4], 7.21 µM; in assay [5], 18.9 µM.
In the same order, the values of `Brc1ccccc1CSc1nnc(-c2ccc3c(c2)OCCO3)o1` are 14.1 µM, 2.02 µM, 22.4 µM, 19.9 µM and 21.2 µM.
In the same order, the values of `Cc1cccc(CSc2nnc(-c3ccc4c(c3)OCCO4)o2)c1` are 27.2 µM, 3.26 µM, 32.8 µM, 33.4 µM and 31.2 µM.
